Paper PMC7338260 (European journal of medicinal chemistry, 2020)

Experiments:
[1] = tested on: HEK293 cell line expressing hNOD2 and NFκB-SEAP reporter; assay: Human NOD2 signaling HEKBlue reporter assay; assay type: cell-based; conditions: read-out: RIPK2/NOD2 Cell Assay IC50, HEKBlue, 1 ng/mL L18-MDP, mean of two or three determinations ± standard deviation, NI: No inhibition up to 10 μM
Outline: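 Cells seeded at 7.5-15x10^3 per well; after 24–48 h switched to HEKBlue detection medium and given an 11-point dose range of test compound together with the stimulant. SEAP read as absorbance at 620 nm after 7–9 h. Media-only background subtracted; % inhibition relative to DMSO/L18-MDP controls; IC50 by non-linear regression.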

[2] = molecular target: Recombinant RIPK2 protein (Homo sapiens, UniProt O43353); assay: RIPK2 enzyme assay; assay type: biochemical; conditions: for selectivity for RIPK2 versus ALK2: ratio of ALK2 to RIPK2 kinase IC50
Outline: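 Started with solution of 100 μM ATP + 1 mg/ml RS repeat peptide, 2 h RT; ADP-Glo luminescence. IC50 by non-linear regression. ALK2: human enzyme, casein 1 mg/mL, γ-33ATP 10 μM, 10 nM–100 μM compound, 30 min, 33P-casein.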

RAW264.7 macrophages [3] = conditions: cited from earlier work
[4] = tested on: XIAP-mediated RIPK2 ubiquitination; conditions: cited from earlier work
GST-BIR2-cIAP1 and RIPK2 = conditions: cited from earlier work
U2OS/NOD2 cells = conditions: cited from earlier work
RAW264.7 macrophages [5] = assay type: cell-based; conditions: at 1 μM; data not shown

Chain of Recombinant RIPK2 protein (O43353 whole entry): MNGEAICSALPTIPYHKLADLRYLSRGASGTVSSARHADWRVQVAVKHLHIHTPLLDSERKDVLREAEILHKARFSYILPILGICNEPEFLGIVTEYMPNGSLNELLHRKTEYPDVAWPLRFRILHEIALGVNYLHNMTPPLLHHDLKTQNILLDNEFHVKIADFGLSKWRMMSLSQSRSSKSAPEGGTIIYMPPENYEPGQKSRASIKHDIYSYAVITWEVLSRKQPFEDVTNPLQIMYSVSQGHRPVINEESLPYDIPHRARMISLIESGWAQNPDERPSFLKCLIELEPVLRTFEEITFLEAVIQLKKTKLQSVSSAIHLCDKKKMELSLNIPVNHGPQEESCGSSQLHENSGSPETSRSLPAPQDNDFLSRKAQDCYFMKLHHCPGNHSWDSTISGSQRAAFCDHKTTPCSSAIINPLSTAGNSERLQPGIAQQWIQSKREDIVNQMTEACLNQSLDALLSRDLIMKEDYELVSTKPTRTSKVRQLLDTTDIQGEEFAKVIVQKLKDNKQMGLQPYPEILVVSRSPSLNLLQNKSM

SMILES: COc1cc(-c2cc(-c3ccc(N4CCNCC4)cc3)cnc2C)cc(OC)c1OC [Compound 9a, reference compound]
- IC50 [1]: > 10 µM

SMILES: CCCS(=O)(=O)Nc1cc(-c2cc(-c3ccccc3S(C)(=O)=O)cnc2N)ccc1OC [Compound 18ab, N-(5-(2-Amino-5-(2-(methylsulfonyl)phenyl)pyridin-3-yl)-2-methoxyphenyl)propane-1-sulfonamide]
- IC50 [1]: > 10 µM

SMILES: CCCS(=O)(=O)Nc1cc(-c2cc(-c3ccc(S(C)(=O)=O)cc3)cnc2N)ccc1OC [Compound 18ad, N-(5-(2-Amino-5-(4-(methylsulfonyl)phenyl)pyridin-3-yl)-2-methoxyphenyl)propane-1-sulfonamide]
- IC50 [1]: > 10 µM

SMILES: CCCS(=O)(=O)Nc1cc(-c2cc(-c3ccc(N4CCNCC4)cc3)cnc2N)ccc1OC [Compound 18m, N-(5-(2-Amino-5-(4-(piperazin-1-yl)phenyl)pyridin-3-yl)-2-methoxyphenyl)propane-1-sulfonamide]
- IC50 [2]: 0.041 ± 0.019 µM
- selectivity for RIPK2 versus ALK2 [2]: 86 fold

SMILES: CCCS(=O)(=O)Nc1cc(-c2cc(-c3ccc(N4CCNCC4)cc3)cnc2N)ccc1O [Compound 18n, N-(5-(2-Amino-5-(4-(piperazin-1-yl)phenyl)pyridin-3-yl)-2-hydroxyphenyl)propane-1-sulfonamide]
- IC50 [1]: > 5 µM

SMILES: CCCS(=O)(=O)Nc1cc(-c2cc(-c3ccc(N4CCNCC4)cc3)cnc2N)cc(OC)c1OC [Compound 18p, N-(5-(2-Amino-5-(4-(piperazin-1-yl)phenyl)pyridin-3-yl)-2,3-dimethoxyphenyl)propane-1-sulfonamide]
- inhibition of L18-MDP-induced TNFα release (RAW264.7 macrophages [3]): efficient inhibition
- XIAP-mediated RIPK2 ubiquitination [4]: blocked
- interaction between GST-BIR2-cIAP1 and RIPK2 (GST-BIR2-cIAP1 and RIPK2): interfered
- inhibition of L18-MDP-induced CXCL8 production (U2OS/NOD2 cells): efficient inhibition

SMILES: CCCS(=O)(=O)Nc1cc(-c2cc(-c3ccc(N4CCNCC4)cc3)cnc2N)cc(OCC)c1OC [Compound 18q, N-(5-(2-Amino-5-(4-(piperazin-1-yl)phenyl)pyridin-3-yl)-3-ethoxy-2-methoxyphenyl)propane-1-sulfonamide]
- IC50 [1]: > 10 µM

SMILES: CCCS(=O)(=O)Nc1cc(-c2cc(-c3ccc(N4CCNCC4)cc3)cnc2N)cc(F)c1OC [Compound 18t, N-(5-(2-Amino-5-(4-(piperazin-1-yl)phenyl)pyridin-3-yl)-3-fluoro-2-methoxyphenyl)propane-1-sulfonamide]
- selectivity for RIPK2 versus ALK2 [2]: > 20 fold
- inhibition of L18-MDP-induced TNFα release (RAW264.7 macrophages [3]): efficient inhibition
- XIAP-mediated RIPK2 ubiquitination [4]: blocked
- interaction between GST-BIR2-cIAP1 and RIPK2 (GST-BIR2-cIAP1 and RIPK2): interfered
- inhibition of L18-MDP-induced CXCL8 production (U2OS/NOD2 cells): efficient inhibition
- block of RIPK1 and RIPK3 dependent necroptosis (RAW264.7 macrophages [5]): did not block
